{"data": "Assay results pooled from the literature", "target": "Histamine H3 receptor (HRH3, Homo sapiens, UniProt Q9Y5N1)", "note": "Each line is one published result; the experiments were not run side by side."}
{"SMILES": "O=C(Nc1cccnn1)N1CCN([C@@H]2CCOc3cc(C(F)(F)F)ccc32)CC1", "test": "cell-free assay", "conditions": "20 µM", "inhibition": "11%"}
{"SMILES": "COCc1c(-c2cc3cc(C)cc(OC)c3s2)c2c(N)ncnn2c1CN1CCNC(=O)C1", "test": "ligand displacement, radioligand", "conditions": "10 µM", "inhibition": "-8%"}
{"SMILES": "c1ccc(C(NCCNC(c2ccccc2)c2ccccc2)c2ccccc2)cc1", "test": "cell-free assay", "conditions": "10 µM", "inhibition": "1%"}
{"SMILES": "Cc1c(N2CCNCC2)nc2ccc(Br)cc2c1C(=O)NC[C@H](CCC(=O)O)c1ccccc1Cl", "test": "ligand displacement", "conditions": "10 µM", "inhibition": "16.9%"}
{"SMILES": "CN(CCN1CCC(OC(=O)Nc2ccccc2-c2ccccc2)CC1)C(=O)c1ccc(CN2CCC(C(N)=O)CC2)cc1", "test": "ligand displacement, radioligand", "conditions": "1 µM", "inhibition": "72%"}
{"SMILES": "N#CC1(c2ccccn2)CCN(Cc2cc(C(=O)O)c(=O)n3ccccc23)CC1", "test": "cell-free assay", "conditions": "10 µM", "inhibition": "4.08%"}
{"SMILES": "C[C@H](C(=O)N[C@H]1COc2ccccc2[C@@H]1S(C)(=O)=O)c1ccc(F)cc1", "test": "cell-free assay", "conditions": "10 µM", "inhibition": "1%"}
{"SMILES": "CC(C)N1CCC[C@H]1CNC(=O)c1cn(C2CCCC2)c(=O)c2c1c1ccccc1n2C", "test": "ligand displacement, radioligand", "conditions": "10 µM", "inhibition": "26%"}
